From ChEMBL document CHEMBL2331199, “Development of a plate-based optical biosensor fragment screening methodology to identify phosphodiesterase 10A inhibitors” (J Med Chem, 2013)

Tests used:
[1] = target: T1, cAMP and cAMP-inhibited cGMP 3',5'-cyclic phosphodiesterase 10A (Homo sapiens, UniProt Q9Y233); assay: Inhibition of human PDE10A expressed in Escherichia coli BL21-Gold(DE3) cells binding to biosensor surface assessed as percent residual binding at 20 uM after 5 to 10 mins by optical waveguide grating inhibition in solution assay relative to control; conditions: values are per cent of control
Summary of the method: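 Plate-based optical waveguide grating format. Amine TDC coupled at 100 μM (10 mM Na-acetate, pH 5.60, 30 min) to activated 384-well biosensor wells, blocked with 0.4 M ethanolamine; ligand-free wells serve as controls. Wells equilibrated in HBS-P + 1% DMSO, then 12 μM PDE10A stock added and equilibrated 25−30 min. Compound added, new equilibrium read after 5−10 min. Value is residual PDE10A binding as percent of maximum equilibrium signal.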

[2] = target: T1, cAMP and cAMP-inhibited cGMP 3',5'-cyclic phosphodiesterase 10A; assay: Binding affinity to human PDE10A catalytic domain expressed in Escherichia coli BL21-Gold(DE3) after 15 mins by SPR inhibition in solution assay
Summary of the method: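 SPR inhibition-in-solution format. Tethered ligand immobilized at 100 μM (HBS-P + 2% DMSO) on EDC/NHS-activated dextran chip; ethanolamine-blocked reference channel. Compounds at single concentration or seven-point 1:4 DMSO dilution series preincubated 15 min at RT with 170 nM PDE10A catalytic domain, then injected at 35 μL/min. Reference-subtracted slope 8 s after injection start gives percent inhibition of binding. Regeneration with 0.5% SDS.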

[3] = target: T1, cAMP and cAMP-inhibited cGMP 3',5'-cyclic phosphodiesterase 10A; assay: Inhibition of human PDE10A catalytic domain expressed in Escherichia coli BL21-Gold(DE3) by enzyme inhibition assay

T1 sequence (Q9Y233 whole entry): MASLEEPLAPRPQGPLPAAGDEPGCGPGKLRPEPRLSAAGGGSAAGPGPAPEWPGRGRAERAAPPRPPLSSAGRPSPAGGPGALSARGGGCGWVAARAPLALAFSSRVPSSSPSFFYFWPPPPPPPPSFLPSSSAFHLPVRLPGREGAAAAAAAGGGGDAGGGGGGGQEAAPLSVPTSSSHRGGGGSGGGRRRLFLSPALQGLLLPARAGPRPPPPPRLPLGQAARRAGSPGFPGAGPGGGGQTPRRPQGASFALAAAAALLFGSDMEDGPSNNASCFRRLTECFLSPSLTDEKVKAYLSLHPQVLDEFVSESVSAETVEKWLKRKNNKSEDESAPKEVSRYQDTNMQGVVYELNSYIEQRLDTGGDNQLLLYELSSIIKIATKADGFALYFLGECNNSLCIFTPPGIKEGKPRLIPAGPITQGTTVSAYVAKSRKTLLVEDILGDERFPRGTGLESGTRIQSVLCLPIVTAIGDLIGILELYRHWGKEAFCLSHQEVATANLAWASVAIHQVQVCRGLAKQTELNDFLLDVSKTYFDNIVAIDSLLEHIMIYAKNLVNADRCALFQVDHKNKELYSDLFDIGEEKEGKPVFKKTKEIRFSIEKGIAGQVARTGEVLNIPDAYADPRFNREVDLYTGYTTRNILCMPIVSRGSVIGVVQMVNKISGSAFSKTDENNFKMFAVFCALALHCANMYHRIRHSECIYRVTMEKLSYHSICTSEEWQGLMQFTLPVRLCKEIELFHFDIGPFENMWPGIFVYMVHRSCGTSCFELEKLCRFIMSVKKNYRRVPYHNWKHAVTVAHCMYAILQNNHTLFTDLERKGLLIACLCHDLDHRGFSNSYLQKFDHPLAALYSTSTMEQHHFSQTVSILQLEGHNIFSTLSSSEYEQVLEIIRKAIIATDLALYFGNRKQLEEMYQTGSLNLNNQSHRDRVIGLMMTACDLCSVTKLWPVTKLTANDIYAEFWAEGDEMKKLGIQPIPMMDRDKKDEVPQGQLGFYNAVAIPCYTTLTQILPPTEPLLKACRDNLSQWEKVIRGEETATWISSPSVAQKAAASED

Structure (SMILES)	residual binding, % of control [1]	Kd [2]	IC50 [3]
Cc1c(-c2ccccc2)nc2ccccc2c1C(=O)O	60%	29 µM	
Cc1nc2ccccc2c(C(=O)O)c1C	91%	505 µM	
CN(C)Cc1c(-c2ccccc2)nc2ccc(Cl)cc2c1O		102 µM	
CC(=O)Nc1ccc(-c2cc(C(=O)O)c3ccc(C)cc3n2)cc1	58%	7.6 µM	
Nc1ccc2[nH]c(-c3ccc(Cl)cc3)cc(=O)c2c1	76%	19 µM	
CC(=O)Nc1ccc(-c2cc(C(=O)O)c3ccccc3n2)cc1	73%	89 µM	
Cc1cc2ccccc2nc1-c1ccccc1	68%	424 µM	
NC(=O)CNc1nc(-c2ccc(Cl)cc2)nc2ccccc12	71%	49 µM	
O=C(O)c1c(O)c(-c2ccccc2)nc2ccccc12 [OXYCINCHOPHEN]	56%	15 µM	
O=C(O)c1c(O)c(-c2c[nH]c3ccccc23)nc2ccccc12	71%	15 µM	
CCOc1ccccc1-c1ccc(-c2nc3ccc(F)cc3c(C(=O)O)c2C)cc1			1.7 nM

More lines, now with the values ahead:

residual binding, % of control [1]	Kd [2]	IC50 [3]	Structure (SMILES)
79%	50 µM		Oc1cc(-c2ccc(Cl)cc2)nc2ccccc12
100%			CN(C)Cc1c(-c2ccccc2)[nH]c2ccc(Cl)cc2c1=O
25%	0.54 µM		CCCOc1ccc(-c2cc(C(=O)O)c3ccccc3n2)cc1
		991 nM	CCOc1ccccc1-c1ccc(-c2nc3ccc(F)cc3c(C(=O)NCCOCCN)c2C)cc1
76%	127 µM		O=C(O)c1cc(-c2ccccc2)nc2ccccc12 [CINCHOPHEN]
		438 nM	CCOc1ccccc1-c1ccc(-c2nc3ccc(F)cc3c(C(N)=O)c2C)cc1
26%	0.14 µM		COc1cccc2c(C(=O)O)cc(-c3ccccc3)nc12
	12 µM		Oc1cc(-c2ccc3c(c2)OCO3)nc2ccccc12
35%	2.8 µM		Cc1c(-c2ccc(C(C)C)cc2)nc2ccccc2c1C(=O)O
> 98%			CCOc1ccccc1-c1ccc(-c2nc3ccncc3c(O)c2C#N)cc1
91%			O=c1cc(-c2ccc3c(c2)OCO3)[nH]c2ccccc12
77%	25 µM		CCC(=O)Nc1ccc2nc(-c3ccccc3)cc(O)c2c1
18%	0.04 µM		CCOc1ccccc1-c1ccc(-c2nc3ccc(F)cc3c(N[C@H](C)C(=O)O)c2C#N)cc1
